Drawing on ChEMBL document CHEMBL4406794, “N-(7-Cyano-6-(4-fluoro-3-(2-(3-(trifluoromethyl)phenyl)acetamido)phenoxy)benzo[d]thiazol-2-yl)cyclopropanecarboxamide (TAK-632) Analogues as Novel Necroptosis Inhibitors by Targeting Receptor-Interacting Protein Kinase 3 (RIPK3): Synthesis, Structure-Activity Relationships, and in Vivo Efficacy” (J Med Chem, 2019), this text covers Activity, Kd and CC50 for one molecule.

Data set [1] concerns Mus musculus. The data set is described as follows: Protection against TNFalpha/Z-VAD-fmk-induced C57BL/6J mouse model of systemic inflammatory response syndrome at 100 mg/kg, po administered via gavage 2 hrs prior to Z-VAD-fmk addition for 15 mins followed by TNFalpha stimulation for 1 hr and subsequent Z-VAD-fmk addition meaured up to 50 hrs post TNFalpha stimulation relative to control. Type of data set: functional.

In data set [2] the test system is Mus musculus. The data set is described as follows: Protection against TNFalpha/Z-VAD-fmk-induced C57BL/6J mouse model of systemic inflammatory response syndrome at 25 mg/kg, po administered via gavage 2 hrs prior to Z-VAD-fmk addition for 15 mins followed by TNFalpha stimulation for 1 hr and subsequent Z-VAD-fmk addition meaured up to 50 hrs post TNFalpha stimulation relative to control. Type of data set: functional. Summed up: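 Overnight-fasted C57BL/6 female mice, n=10 per group. Test compound was given by oral gavage 2 h before mTNF-α. z-VAD-fmk (180 µg) was injected ip, then 15 min later mTNF-α in endotoxin-free PBS was injected iv (400 µg/kg). A second z-VAD-fmk dose (70 µg) was given ip 1 h after TNF. Body temperature and survival were followed against vehicle. One-way ANOVA was used.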

Data set [3] has as its system Mus musculus. The data set is described as follows: Protection against TNFalpha/Z-VAD-fmk-induced C57BL/6J mouse model of systemic inflammatory response syndrome assessed as increase in body temperature at 5 to 50 mg/kg, po administered via gavage 2 hrs prior to Z-VAD-fmk addition for 15 mins followed by TNFalpha stimulation for 1 hr and subsequent Z-VAD-fmk addition meaured up to 50 hrs post TNFalpha stimulation by electric thermometer. Type of data set: functional, organism-based. The method in brief:
(§1)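 Female C57BL/6 mice, fasted overnight, n=10 per group. Compound given by oral gavage at 5, 25 or 50 mg/kg 2 h before TNF. z-VAD-fmk 180 µg i.p., then 15 min later mTNF-α 400 µg/kg i.v. in endotoxin-free PBS, then a further 70 µg z-VAD-fmk i.p. 1 h later. Body temperature and survival followed, compared with vehicle by one-way ANOVA.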

Data set [4] has as its system Mus musculus. The data set is described as follows: Protection against TNFalpha/Z-VAD-fmk-induced C57BL/6J mouse model of systemic inflammatory response syndrome assessed as increase in mouse survial at 5 to 50 mg/kg, po administered via gavage 2 hrs prior to Z-VAD-fmk addition for 15 mins followed by TNFalpha stimulation for 1 hr and subsequent Z-VAD-fmk addition meaured up to 50 hrs post TNFalpha stimulation. Type of data set: functional, organism-based. Summed up: as §1

The target in data set [5] is T1, Receptor-interacting serine/threonine-protein kinase 1 (Homo sapiens, UniProt Q13546).
T1 sequence (Q13546 whole entry): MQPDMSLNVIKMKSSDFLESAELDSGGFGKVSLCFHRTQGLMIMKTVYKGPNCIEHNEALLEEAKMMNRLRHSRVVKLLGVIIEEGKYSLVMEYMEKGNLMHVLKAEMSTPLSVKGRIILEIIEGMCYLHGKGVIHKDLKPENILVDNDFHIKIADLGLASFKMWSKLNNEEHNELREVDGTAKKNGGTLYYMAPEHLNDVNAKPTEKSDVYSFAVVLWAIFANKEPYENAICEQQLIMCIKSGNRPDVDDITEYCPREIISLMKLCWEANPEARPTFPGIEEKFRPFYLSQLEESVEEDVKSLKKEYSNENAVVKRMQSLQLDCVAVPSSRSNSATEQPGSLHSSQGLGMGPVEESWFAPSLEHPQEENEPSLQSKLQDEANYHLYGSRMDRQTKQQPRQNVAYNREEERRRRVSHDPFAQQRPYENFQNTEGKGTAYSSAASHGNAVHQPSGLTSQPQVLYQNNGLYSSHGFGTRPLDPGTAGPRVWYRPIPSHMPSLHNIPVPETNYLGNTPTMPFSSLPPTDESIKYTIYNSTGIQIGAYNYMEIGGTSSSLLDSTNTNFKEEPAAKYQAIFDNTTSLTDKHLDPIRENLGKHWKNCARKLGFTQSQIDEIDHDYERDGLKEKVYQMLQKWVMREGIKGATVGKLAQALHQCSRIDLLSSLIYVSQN
The data set is described as follows: Binding affinity to wild-type human partial length RIPK1 (M1 to K305 residues) expressed in bacterial expression system after 1 hr by quantitative PCR based KINOMEscan assay. Summed up: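 KINOMEscan competition binding. Bound kinase eluted with 0.5 μM nonbiotinylated ligand for 30 min and quantified by qPCR. Duplicates averaged.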

Data set [6] can be described thus: Cytotoxicity against human HT-29 cells measured after 12 hrs by CellTiter-Glo Luminescent assay. Type of data set: cell-based. Background: ATP-based viability assays read luminescence as a measure of living cells.

Active and inactive are the calls of the source. The rule behind the calls is not given here.

Take `N#Cc1c(Oc2ccc(F)c(NC(=O)Cc3cccc(C(F)(F)F)c3)c2)ccc2nc(NC(=O)C3CC3)sc12`: the results for the Activity in the data set on Mus musculus [1] and with Mus musculus [2] were 70% and 20%, respectively. The result in the data set on Mus musculus [3] and in the data set with Mus musculus [4] was Active. For the same molecule, in data set [5], the affinity, expressed as Kd, was 0.48 µM. Moreover, the CC50 (commonly the concentration at which the toxic effect on the cells reaches its halfway point) at 12 h in data set [6] is above 50 µM.
